One may read the IC50 as the concentration that gives 50% inhibition. By HC50 is commonly meant the concentration giving 50% haemolysis. What is called MIC50 is an inhibitory concentration at the 50% level, which refers to growth in some studies and to a panel of isolates in others. By MIC90 is commonly meant an inhibitory concentration at the 90% level, which refers to growth in some studies and to a panel of isolates in others. One may read the Cmax as the maximum level reached in the sampled fluid or tissue. Broadly, the AUC is concentration integrated over time. Usually Kp stands for the ratio of the level in a tissue or fluid to that in plasma or blood. The term ΔTm denotes the change in melting temperature against a reference sample.

In brackets after ≈: the same amount, converted by molar mass. A value given as a limit tells only on which side of the number the result lay.

For one data set, the system named is Vero C1008. The data set can be described thus: Cytotoxicity against African green monkey Vero E6 cells assessed as cell growth inhibition after 48 hrs by celltitre 96 aqueous one-based assay. To be noted: Chlorocebus sabaeus, Vero C1008, 48 h.
The nature of data set [1]: Hemolytic activity against human RBC after 1 hr. Type of data set: ADME, cell-based, Erythrocyte. To be noted: red blood cells (erythrocytes). A digest of the protocol: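 Human red blood cells were exposed to the test compound at a range of concentrations in phosphate-buffered saline for 1 h at 37°C. Hemolysis was referenced to 2% Triton X-100, taken as 100% hemolysis. The value reported is the concentration that lyses 50% of RBCs.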

Data set [2] deals with Mycobacterium tuberculosis. The experiment in a line: Bactericidal activity against Mycobacterium tuberculosis H37Rv ATCC 27294 assessed as 1000 fold reduction in CFU after 7 days. The format is functional. To be noted: H37Rv ATCC 27294, 168 h, read-out: MBC99.9. A digest of the protocol: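 BCG ran 5 days at 37°C, 110 rpm; H37Rv ran 7 days at 37°C, 80 rpm. CFU counted on 7H10 agar. MBC99.9 is the 1000-fold CFU reduction versus inoculum at time zero. Average of 2 or more determinations.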

Data set [3] concerns Mycobacterium tuberculosis. The data set can be described thus: Loebicidal activity against nutrient-starved nongrowing Mycobacterium tuberculosis H37Rv ATCC 27294 assessed as 1000 fold reduction in CFU after 7 days. Type of data set: functional. A digest of the protocol: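 Mtb H37Rv nutrient-starved, non-growing bacilli prepared from a roller-bottle culture. 1 mL at OD600 = 0.05 exposed to a range of concentrations for 7 days at 37°C, 80 rpm. CFU counted on 7H10 agar. LCC99.9 is the 1000-fold reduction versus drug-free inoculum at time zero.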

Data set [4] concerns Mycobacterium tuberculosis. The data set can be described thus: Antimycobacterial activity against Mycobacterium tuberculosis H37Rv ATCC 27294 after 7 days by broth dilution method. As to conditions: H37Rv ATCC 27294, 168 h. The format is functional. In general terms: In broth dilution the organism is exposed to a series of concentrations in liquid medium.
Data set [5] has as its system Mycobacterium tuberculosis. The experiment in a line: Bactericidal activity against Mycobacterium tuberculosis H37Rv ATCC 27294 after 5 days. To be noted: H37Rv ATCC 27294, 120 h, read-out: MBC99.9. The format is functional.
The nature of data set [6]: Half life in rat liver microsomes at 1 uM preincubated for 5 mins followed by NADPH addition measure up to 45 mins by LC-MS analysis. The format is ADME, microsome. As to conditions: 0.75 h. A digest of the protocol: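 Male rat liver microsomes, incubated 45 min at 37°C. Half-life reported as mean ± SD.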
Data set [7] is described as follows: Cmax in CD1 mouse at 25 mg/kg, po administered as single dose by LC/MS-MS analysis. The format is ADME, organism-based. Also on record: dose 25 mg/kg, route oral. As to conditions: in vivo. A digest of the protocol: (§1)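 Uninfected CD-1 mice (n=2 per compound), single oral dose 25 mg/kg as a solution in 5% DMA/65% PEG300/30% D5W. Blood taken at 30 min, 1, 3, 5 h and plasma separated by centrifugation. Lungs taken at 5 h and homogenized in ~5 volumes PBS. Levels measured by LC/MS-MS after acetonitrile/methanol protein precipitation with verapamil internal standard. AUC and Cmax calculated from mean concentrations.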

For data set [8], the system named is Mus musculus. The experiment in a line: AUC in CD1 mouse at 25 mg/kg, po administered as single dose by LC/MS-MS analysis. The format is ADME, organism-based. To be noted: in vivo. A digest of the protocol:
as §1

Data set [9] can be described thus: Plasma concentration in CD1 mouse at 25 mg/kg, po administered as single dose measured at 5 hrs post dose by LC/MS-MS analysis. Type of data set: ADME, organism-based. A digest of the protocol: as §1
Data set [10] is described as follows: Drug uptake in lungs of CD1 mouse at 25 mg/kg, po administered as single dose measured at 5 hrs post dose by LC/MS-MS analysis. As to conditions: lung, read-out: Drug uptake. Type of data set: ADME, organism-based. A digest of the protocol: as §1
Data set [11] in a line: Ratio of drug level in CD1 mouse lung to plasma at 25 mg/kg, po administered as single dose measured at 5 hrs post dose by LC/MS-MS analysis. Type of data set: ADME, organism-based. A digest of the protocol: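 Blood taken at 30 min, 1, 3, 5 h and plasma separated by centrifugation. Lungs taken at 5 h and homogenized in ~5 volumes PBS. Levels measured by LC/MS-MS after acetonitrile/methanol protein precipitation with verapamil internal standard. AUC and Cmax calculated from mean concentrations.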

For data set [12], the system named is Mus musculus. The data set can be described thus: Toxicity in CD1 mouse at 25 mg/kg, po administered as single dose by LC/MS-MS analysis. The format is organism-based. As to conditions: in vivo. A digest of the protocol: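 Uninfected CD-1 mice (n=2 per compound) received a single oral 25 mg/kg dose as a solution in 5% DMA/65% PEG300/30% D5W. Tail-bleed blood was taken at 30 min, 1, 3 and 5 h and spun to plasma. Lungs were taken at 5 h and homogenized in about 5 volumes of PBS. Samples were acetonitrile/methanol-precipitated with verapamil internal standard and quantified by LC-MS/MS against standard curves in drug-free CD1 plasma.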

Data set [13] has as its system Mus musculus. The data set can be described thus: Acute toxicity in BALB/c mouse at 100 mg/kg administered via oral gavage for 3 days measured over 7 days. The format is organism-based. As to conditions: in vivo, 168 h. A digest of the protocol:
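BALB/c mice, 3 per group, oral gavage at 100 mg/kg in 200 μL of equal volumes PEG400 and 5% glucose. Dosed on three consecutive days, then monitored 7 days. Euthanized by CO2 and examined for gross pathological changes.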

The nature of data set [14]: Drug uptake in lung of Mycobacterium tuberculosis H37Rv infected BALB/c mouse at 100 mg/kg administered 6 days per week for 4 weeks via oral gavage. The format is ADME, organism-based. To be noted: in vivo, read-out: Drug uptake.

Take `CCCCCCCCn1cc(CN2CCC3(CC2)OCCCS3)c2ccc(OC)cc21`: the IC50 in the data set on Vero C1008 is 39 µM. Also, the HC50 at 1 h in [1] is > 300 µM. The MBC in data set [2] and in data set [5] was 3.2 µM (≈ 1.42 µg/mL) each time. Besides, the LCC99.9 in [3] is <18 µM. Also, the MIC50 in data set [4] stood at 0.5 µM (≈ 0.222 µg/mL). Further, in data set [4], the MIC90 turned out to be 0.8 µM (≈ 0.356 µg/mL). In [6], this molecule had a t1/2 of 32.9 min. Also, the Cmax in data set [7] is 60.6 ng/mL. Moreover, the exposure (AUC) with Mus musculus [8] was determined as 224 ng·h/mL. The concentration at 5 h in data set [9] came to 55.2 ng/mL; in data set [10], 1600 ng/g. Besides, in [11], the partition ratio (Kp) at 5 h was 28.9. The Activity entry in the data set on Mus musculus [12] is on record as “Non-Toxic”. The ΔTm in the data set on Lipid bilayer is 4 °C.
`CCCCCCCCn1cc(CN2CCC3(CC2)OCCO3)c2ccc(OC)cc21` had an HC50 at 1 h in [1] of 75 µM. For the same molecule, in [4], the MIC50 was determined as 1.2 µM (≈ 0.498 µg/mL). In addition, the MIC90 in data set [4] worked out at 2.3 µM (≈ 0.954 µg/mL). Further, the t1/2 in [6] worked out at 17.4 min. Also, in data set [7], the Cmax turned out to be 42 ng/mL. Further, the area under the curve (AUC) with Mus musculus [8] worked out at 173 ng·h/mL. For the same molecule, the values for the concentration at 5 h in data set [9] and in [10] were 33 ng/mL and 468 ng/g, respectively. In [11], the partition ratio (Kp) at 5 h amounted to 14.2. The Activity result in the data set with Mus musculus [12] and with Mus musculus [13] was “Non-Toxic” in each case. For the same molecule, the concentration in data set [14] amounted to 1000 nM.
Consider `CCCCCCCCn1cc(CN2CCC3(CC2)OCCCO3)c2ccc(OC)cc21`, for which, in the data set on Vero C1008, the IC50 turned out to be 29 µM. This molecule also registered a concentration for 50% haemolysis (HC50) at 1 h in [1] of 64 µM. The MBC in data set [2] and in data set [5] was 3.2 µM (≈ 1.37 µg/mL) in each case. Further, the LCC99 in [3] was 18 µM. This molecule showed an MIC50 in [4] of 0.44 µM (≈ 0.189 µg/mL). Also, the MIC90 in data set [4] was determined as 0.76 µM (≈ 0.326 µg/mL). Besides, in data set [6], the t1/2 worked out at 27.7 min. In data set [7], this molecule displayed a Cmax of 64.8 ng/mL. The molecule also displayed an AUC with Mus musculus [8] of 282 ng·h/mL. Also, the concentration at 5 h in data set [9] came to 58.5 ng/mL. The Activity entry with Mus musculus [12] and in the data set with Mus musculus [13] was “Non-Toxic” throughout. Also, the concentration in data set [14] amounted to 3000 nM. Besides, the thermal shift (ΔTm) in the data set with Lipid bilayer stood at 4 °C.

The values above are taken from ChEMBL document CHEMBL4145615, “Indolyl Azaspiroketal Mannich Bases Are Potent Antimycobacterial Agents with Selective Membrane Permeabilizing Effects and in Vivo Activity” (J Med Chem, 2018).
